Source: ChEMBL document CHEMBL1921756, “Tyrphostin-like compounds with ubiquitin modulatory activity as possible therapeutic agents for multiple myeloma” (Bioorg Med Chem, 2011)

Experiments:
[1] = Antitumor activity against human OCI-My4 cells after 24 to 72 hrs by MTT assay; format: functional, cell-based
How it was run: (§1)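 Myeloma lines grown in RPMI 1640 with 10% heat-inactivated FBS and 2 mM glutamine. 20,000 cells/well were exposed to a dilution range of compound in RPMI1640/10% FBS (final DMSO ≤0.1%), with vehicle-only controls, at 37 °C for 24–72 h (typically 72 h). MTT was added for 2 h at 37 °C, then lysis buffer (20% SDS, 50% DMF, pH 4.7) for 6 h.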

[2] = Antitumor activity against human MM1 cells after 24 to 72 hrs by MTT assay; format: functional, cell-based; how it was run: as §1
U-266 = experiment: Antitumor activity against human U266 cells after 24 to 72 hrs by MTT assay; format: functional, cell-based; how it was run: as §1
U-87 MG = experiment: Ratio of AG490 IC50 to compound IC50 for human U87MG cells; format: functional, U-87MG ATCC
[3] = Antitumor activity against human U373MG cells after 24 to 72 hrs by MTT assay; format: functional, cell-based, U-373MG ATCC; conditions: U373 MG
How it was run: (§2)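 Tumor cells were plated at 20,000/well and given serially diluted compound in RPMI1640 with 10% FBS (final DMSO ≤0.1%) or vehicle alone, then incubated 24–72 h at 37 °C.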

[4] = Antitumor activity against human U87MG cells after 24 to 72 hrs by MTT assay; format: functional, cell-based, U-87MG ATCC; conditions: U-87 MG; how it was run: as §2
U373 MG = experiment: Ratio of AG490 IC50 to compound IC50 for human U373MG cells; format: functional, U-373MG ATCC

Row | SMILES | IC50 [1] [nM] | IC50 [2] [nM] | IC50 (U-266) [nM] | other results
1 | N#C/C(=C\c1ccc([N+](=O)[O-])cc1)C(=O)NCc1ccccc1 | 12000 | 7500 | 9000 | –
2 | CCC[C@H](NC(=O)/C(C#N)=C/c1cccc(Br)n1)c1ccccc1 | 1500 | 1000 | 1300 | –
3 | C[C@H](NC(=O)/C(C#N)=C/c1cccc(Br)n1)c1ccc(Br)cc1 | 2000 | 1500 | 1800 | –
4 | COc1ccc([C@H](C)NC(=O)/C(C#N)=C/c2cccc(Br)n2)cc1 | 1800 | 1200 | 1400 | –
5 | N#C/C(=C\c1cccc(Br)n1)C(=O)N[C@@H]1CCc2ccccc21 | – | 2000 | 2500 | –
6 | N#C/C(=C\c1cccc(Br)n1)C(=O)N[C@@H]1CCCc2ccccc21 | – | 1500 | 1900 | –
7 | C[C@H](NC(=O)/C(C#N)=C/c1cccc(Br)n1)c1ccc(Cl)cc1 | 2300 | 1600 | 2000 | –
8 | N#C/C(=C\c1cccc(Br)n1)C(=O)N[C@@H](CO)c1ccccc1 | 3900 | 2800 | 3500 | –
9 | CC[C@H](NC(=O)/C(C#N)=C/c1cccc(Br)n1)c1ccccc1 | 1700 | 1100 | 1400 | –
10 | COc1cccc([C@H](C)NC(=O)/C(C#N)=C/c2cccc(Br)n2)c1 | 3100 | 2400 | 2800 | –
11 | N#C/C(=C\c1cccc(Br)n1)C(=O)N[C@H](c1ccccc1)C(F)(F)F | – | 9600 | 11100 | –
12 | C[C@H](NC(=O)/C(C#N)=C/c1cccc(Br)n1)c1cccc(C(F)(F)F)c1 | 1800 | 1300 | 1600 | –
13 | C[C@H](NC(=O)/C(C#N)=C/c1cccc(Br)n1)c1ccc(F)cc1 | – | 1200 | 1400 | –
14 | C[C@H](NC(=O)/C(C#N)=C/c1cccc(Br)n1)c1cc(C(F)(F)F)cc(C(F)(F)F)c1 | – | 1300 | 1500 | –
15 | COC(=O)C[C@H](NC(=O)/C(C#N)=C/c1cccc(Br)n1)c1ccccc1 | – | 3100 | 3300 | –
16 | C[C@H](NC(=O)/C(C#N)=C/c1cccc(Br)n1)c1ccccc1F | 2400 | 1800 | 2000 | –
17 | N#C/C(=C\c1ccc(Cl)c([N+](=O)[O-])c1)C(=O)NC(c1ccccc1)C1CC1 (stereo not given) | 2900 | 2500 | 2800 | –
18 | N#C/C(=C\c1ccc(N2CCCCC2)cc1)C(=O)NC(c1ccccc1)C1CC1 (stereo not given) | – | > 10000 | > 10000 | –
19 | N#C/C(=C\c1cccc(Br)n1)C(=O)N[C@H](c1ccccc1)C1CC1 | – | 1400 | – | –
20 | CCCCCCc1ccc(/C=C(\C#N)C(=O)NC(c2ccccc2)C2CC2)cc1 (stereo not given) | – | > 10000 | – | –
21 | C[C@H](NC(=O)/C(C#N)=C/c1cccc(Br)n1)c1ccc(N)cc1 | – | > 10000 | – | –
22 | N#C/C(=C\c1cccc(Br)n1)C(=O)NCc1cccc(N)c1 | – | > 10000 | – | –
23 | CCC[C@H](NC(=O)/C(C#N)=C/c1ccc([N+](=O)[O-])cc1)c1ccccc1 | – | 2940 | 3600 | –
24 | CCC[C@H](NC(=O)/C(C#N)=C/c1ccc([N+](=O)[O-])cc1[N+](=O)[O-])c1ccccc1 | – | > 10000 | – | –

Row | SMILES | IC50 [1] [nM] | IC50 [2] [nM] | IC50 (U-266) [nM] | other results
25 | CCC[C@H](NC(=O)/C(C#N)=C/c1ccccc1)c1ccccc1 | – | 6250 | 7200 | –
26 | CCC[C@H](NC(=O)/C(C#N)=C/c1cccc([N+](=O)[O-])c1)c1ccccc1 | 2200 | 1730 | 2100 | –
27 | CCC[C@H](NC(=O)/C(C#N)=C/c1ccc(Cl)c([N+](=O)[O-])c1)c1ccccc1 | 1900 | 1580 | 1800 | –
28 | CCC[C@H](NC(=O)/C(C#N)=C/c1c(Cl)cccc1[N+](=O)[O-])c1ccccc1 | – | > 10000 | – | –
29 | CCC[C@H](NC(=O)/C(C#N)=C/c1ccc(O)cc1)c1ccccc1 | – | > 10000 | – | –
30 | CCC[C@H](NC(=O)/C(C#N)=C/c1ccc(O)c([N+](=O)[O-])c1)c1ccccc1 | 9700 | 8200 | 9300 | –
31 | CCC[C@H](NC(=O)/C(C#N)=C/c1ccc(O)c(Br)c1)c1ccccc1 | – | > 10000 | – | –
32 | CC(=O)OC[C@H](NC(=O)/C(C#N)=C/c1cccc(Br)n1)c1ccccc1 | 2900 | 2600 | 2800 | –
33 | C[C@H](NC(=O)/C(C#N)=C/c1ccc([N+](=O)[O-])c([N+](=O)[O-])c1)c1ccccc1 | – | > 10000 | – | –
34 | N#C/C(=C\c1cccc(Br)n1)C(=O)NC(c1ccccc1)c1ccccc1 | 6200 | 5000 | 5800 | –
35 | N#C/C(=C\c1cccc(Br)n1)C(=O)N[C@@H](Cc1ccccc1)c1ccccc1 | 2900 | 2500 | 2700 | –
36 | N#C/C(=C\c1ccc(Cl)c([N+](=O)[O-])c1)C(=O)N[C@@H](CO)c1ccccc1 | – | > 10000 | – | –
37 | C[C@H](NC(=O)/C(C#N)=C/c1ccc2c(c1)OCCN2C)c1ccccc1 | – | > 10000 | – | –
38 | C[C@H](NC(=O)/C(C#N)=C/c1ccc2c(c1)OC(F)(F)O2)c1ccccc1 | – | > 10000 | – | –
39 | N#C/C(=C\c1ccc(-c2cccc([N+](=O)[O-])c2)o1)C(=O)NC(c1ccccc1)C1CC1 (stereo not given) | – | > 10000 | – | –
40 | CCC(NC(=O)/C(C#N)=C/c1ccc(-c2cccc([N+](=O)[O-])c2)o1)c1ccccc1 (stereo not given) | – | > 10000 | – | –
41 | N#C/C(=C\c1ccc(-c2cccc([N+](=O)[O-])c2)o1)C(=O)NCc1ccccc1Cl | – | > 10000 | – | –
42 | Cc1ccc(CNC(=O)/C(C#N)=C/c2ccc(-c3cccc([N+](=O)[O-])c3)o2)cc1 | – | > 10000 | – | –
43 | COc1cccc(CNC(=O)/C(C#N)=C/c2ccc(-c3cccc([N+](=O)[O-])c3)o2)c1 | – | > 10000 | – | –
44 | Cc1ccc(CNC(=O)/C(C#N)=C/c2ccc(-c3cccc([N+](=O)[O-])c3)o2)o1 | – | > 10000 | – | –
45 | N#C/C(=C\c1ccc(O)c(O)c1)C(=O)NCc1ccccc1 | > 12500 | > 10000 | > 12500 | –
46 | N#C/C(=C\c1cccc(Br)n1)C(=O)NC(c1ccccc1)C1CC1 (racemic) | 1600 | 1100 | 1300 | –
47 | C[C@H](NC(=O)/C(C#N)=C/c1cccc(Br)n1)c1ccccc1 [WP 1066] | 1800 | 1200 | 1500 | Ratio IC50 (U-87 MG): 18; IC50 [3]: 3.7 µM; IC50 [4]: 5.6 µM; Ratio IC50 (U373 MG): 8
